Experimental data as given in ChEMBL document CHEMBL1157639, “Identification of inhibitors of drug-resistant Candida albicans strains from a library of bicyclic peptidomimetic compounds” (2010).

What was measured:
[1] = molecular target: Secreted aspartic protease 2 (Candida albicans) (UniProt P0CS83); test: Inhibition of Candida albicans SAP2 at 10 uM by spectrophotometry relative to pepstatin A
In short: (§1)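 Sample was mixed with 1% (w/v) BSA substrate in 50 mM sodium citrate, pH 3.2, plus SAP2 protease (1 μg/mL stock solution) and incubated 30 min at 37 °C. The reaction was stopped with 10% TCA, kept 30 min on ice, and centrifuged; supernatant A280 was read. Percent inhibition was taken from ΔOD, with control proteinase minus proteinase plus pepstatin A set as 100%.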

[2] = molecular target: Secreted aspartic protease 2 (Candida albicans) (UniProt P0CS83); test: Inhibition of Candida albicans SAP2 at 10 uM by spectrophotometry; in short: as §1

Chain of Secreted aspartic protease 2 (Candida albicans) (P0CS83 57-398 limits assumed): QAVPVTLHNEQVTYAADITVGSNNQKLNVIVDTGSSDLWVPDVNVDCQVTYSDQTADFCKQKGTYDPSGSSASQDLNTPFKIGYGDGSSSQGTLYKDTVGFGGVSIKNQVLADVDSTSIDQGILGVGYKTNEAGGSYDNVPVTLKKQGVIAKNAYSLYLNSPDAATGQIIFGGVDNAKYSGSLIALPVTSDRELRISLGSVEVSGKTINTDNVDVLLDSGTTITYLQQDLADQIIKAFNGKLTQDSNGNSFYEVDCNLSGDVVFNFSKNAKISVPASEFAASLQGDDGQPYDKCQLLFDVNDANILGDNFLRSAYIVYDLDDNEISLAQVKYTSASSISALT

| inhibition [1] | inhibition [2] | SMILES |
| --- | --- | --- |
| 40% | 13% | O=C([C@@H]1O[C@@H]2O[C@H]1C(=O)N(Cc1ccccc1)[C@H]2Cc1ccccc1)N1CCSCC1 |
| 40% | 13% | O=C([C@@H]1O[C@@H]2O[C@H]1C(=O)N(Cc1ccccc1)[C@H]2Cc1ccccc1)N1CCN(CCO)CC1 |
| 19% | 5% | CCOC(=O)N1CCN(C(=O)[C@@H]2O[C@@]3(c4ccccc4)CN(C(c4ccccc4)c4ccccc4)C(=O)[C@@H]2O3)CC1 |
| 18% | 4% | NC(=O)C1O[C@H]2CN(Cc3ccccc3)C(=O)[C@@H]1O2 (single isomer, unassigned) |
| 57% | 28% | COC(=O)[C@H](CC(C)C)N1C[C@@]2(C)O[C@H](C(=O)N3CCN(Cc4ccccc4)CC3)[C@H](O2)C1=O |
| 0% | 0% | CCCCCNC(=O)[C@@H]1O[C@@]2(c3ccccc3)CN(C(c3ccccc3)c3ccccc3)C(=O)[C@@H]1O2 |
| 6% | 2% | O=C([C@@H]1O[C@H]2CN(Cc3ccccc3)C[C@@H]1O2)N1CCOCC1 |
| 18% | 4% | CCCCNC(=O)[C@@H]1O[C@H]2CN(Cc3ccccc3)C(=O)[C@@H]1O2 |
| 73% | 36% | O=C(NC1CCCCC1)[C@@H]1O[C@@H]2O[C@H]1C(=O)N(Cc1ccccc1)[C@H]2Cc1ccccc1 |
| 6% | 2% | O=C([C@@H]1O[C@H]2CN(Cc3ccccc3)C[C@@H]1O2)N1CCSCC1 |
| 6% | 2% | CN(CCN)C(=O)[C@@H]1O[C@H]2CN(Cc3ccccc3)C[C@@H]1O2 |
| 13% | 3% | C#CCNC(=O)[C@@H]1O[C@H]2CN(Cc3ccccc3)C[C@@H]1O2 |
| 87% | 17% | CC(C)C[C@@H](CO)NC(=O)[C@@H]1O[C@@H]2O[C@H]1C(=O)N(Cc1ccccc1)[C@H]2Cc1ccccc1 |
| 19% | 5% | CCOC(=O)C1CCN(C(=O)[C@@H]2O[C@@]3(c4ccccc4)CN(C(c4ccccc4)c4ccccc4)C(=O)[C@@H]2O3)CC1 |
| 12% | 3% | CCCCNC(=O)[C@@H]1O[C@@]2(c3ccccc3)CN(C(c3ccccc3)c3ccccc3)C[C@@H]1O2 |
| 42% | 8% | CCCCCCNC(=O)[C@@H]1O[C@@H]2O[C@H]1C(=O)N(Cc1ccccc1)[C@H]2Cc1ccccc1 |
| 42% | 8% | CC(NC(=O)[C@@H]1O[C@@H]2O[C@H]1C(=O)N(Cc1ccccc1)[C@H]2Cc1ccccc1)c1ccccc1 (stereo partly specified) |
| 87% | 17% | CCOC(=O)C1CCN(C(=O)[C@@H]2O[C@@H]3O[C@H]2C(=O)N(Cc2ccccc2)[C@H]3Cc2ccccc2)CC1 |
| 0% | 0% | O=C(NC1CCCCC1)[C@@H]1O[C@@]2(c3ccccc3)CN(C(c3ccccc3)c3ccccc3)C(=O)[C@@H]1O2 |
| 42% | 8% | CCCCNC(=O)[C@@H]1O[C@@H]2O[C@H]1C(=O)N(Cc1ccccc1)[C@H]2Cc1ccccc1 |
| 87% | 22% | CC(NC(=O)[C@@H]1O[C@H]2CN(Cc3ccccc3)C(=O)[C@@H]1O2)c1ccccc1 (stereo partly specified) |
| 87% | 22% | CCCCCNC(=O)[C@@H]1O[C@H]2CN(Cc3ccccc3)C(=O)[C@@H]1O2 |
| 19% | 5% | O=C([C@@H]1O[C@@]2(c3ccccc3)CN(C(c3ccccc3)c3ccccc3)C(=O)[C@@H]1O2)N1CCOCC1 |
| 40% | 13% | O=C([C@@H]1O[C@@H]2O[C@H]1C(=O)N(Cc1ccccc1)[C@H]2Cc1ccccc1)N1CCOCC1 |

| inhibition [1] | inhibition [2] | SMILES |
| --- | --- | --- |
| 23% | 6% | CN(CCN)C(=O)[C@@H]1O[C@@]2(c3ccccc3)CN(C(c3ccccc3)c3ccccc3)C[C@@H]1O2 |
| 87% | 29% | CNC(=O)[C@@H]1O[C@@H]2O[C@H]1C(=O)N(Cc1ccccc1)[C@H]2Cc1ccccc1 |
| 12% | 3% | CCCNC(=O)[C@@H]1O[C@@]2(c3ccccc3)CN(C(c3ccccc3)c3ccccc3)C[C@@H]1O2 |
| 0% | 0% | CC(NC(=O)[C@@H]1O[C@@]2(c3ccccc3)CN(C(c3ccccc3)c3ccccc3)C(=O)[C@@H]1O2)c1ccccc1 (stereo partly specified) |
| 13% | 3% | CCCNC(=O)[C@@H]1O[C@H]2CN(Cc3ccccc3)C[C@@H]1O2 |
| 23% | 6% | O=C([C@@H]1O[C@@]2(c3ccccc3)CN(C(c3ccccc3)c3ccccc3)C[C@@H]1O2)N1CCCCC1 |
| 87% | 22% | O=C(NCC(F)(F)F)[C@@H]1O[C@H]2CN(Cc3ccccc3)C(=O)[C@@H]1O2 |
| 23% | 6% | CCOC(=O)C1CCN(C(=O)[C@@H]2O[C@@]3(c4ccccc4)CN(C(c4ccccc4)c4ccccc4)C[C@@H]2O3)CC1 |
| 87% | 29% | CC(C)CCNC(=O)[C@@H]1O[C@@H]2O[C@H]1C(=O)N(Cc1ccccc1)[C@H]2Cc1ccccc1 |
| 12% | 3% | C#CCNC(=O)[C@@H]1O[C@@]2(c3ccccc3)CN(C(c3ccccc3)c3ccccc3)C[C@@H]1O2 |
| 12% | 3% | O=C(NCC(F)(F)F)[C@@H]1O[C@@]2(c3ccccc3)CN(C(c3ccccc3)c3ccccc3)C[C@@H]1O2 |
| 23% | 6% | O=C([C@@H]1O[C@@]2(c3ccccc3)CN(C(c3ccccc3)c3ccccc3)C[C@@H]1O2)N1CCSCC1 |
| 13% | 3% | CC(C)CCNC(=O)[C@@H]1O[C@H]2CN(Cc3ccccc3)C[C@@H]1O2 |
| 87% | 17% | CN(CCN)C(=O)[C@@H]1O[C@@H]2O[C@H]1C(=O)N(Cc1ccccc1)[C@H]2Cc1ccccc1 |
| 42% | 8% | O=C(NCC(F)(F)F)[C@@H]1O[C@@H]2O[C@H]1C(=O)N(Cc1ccccc1)[C@H]2Cc1ccccc1 |
| 42% | 8% | C#CCNC(=O)[C@@H]1O[C@@H]2O[C@H]1C(=O)N(Cc1ccccc1)[C@H]2Cc1ccccc1 |
| 73% | 36% | CCCNC(=O)[C@@H]1O[C@@H]2O[C@H]1C(=O)N(Cc1ccccc1)[C@H]2Cc1ccccc1 |
| 18% | 4% | O=C(NCc1ccccc1)[C@@H]1O[C@H]2CN(Cc3ccccc3)C(=O)[C@@H]1O2 |
| 87% | 17% | CCOC(=O)N1CCN(C(=O)[C@@H]2O[C@@H]3O[C@H]2C(=O)N(Cc2ccccc2)[C@H]3Cc2ccccc2)CC1 |
| 87% | 29% | O=C(NC1CC1)[C@@H]1O[C@@H]2O[C@H]1C(=O)N(Cc1ccccc1)[C@H]2Cc1ccccc1 |
| 19% | 5% | O=C([C@@H]1O[C@@]2(c3ccccc3)CN(C(c3ccccc3)c3ccccc3)C(=O)[C@@H]1O2)N1CCN(CCO)CC1 |
| 13% | 3% | O=C(NC1CC1)[C@@H]1O[C@H]2CN(Cc3ccccc3)C[C@@H]1O2 |
| 18% | 4% | CNC(=O)[C@@H]1O[C@H]2CN(Cc3ccccc3)C(=O)[C@@H]1O2 |
| 87% | 17% | O=C([C@@H]1O[C@@H]2O[C@H]1C(=O)N(Cc1ccccc1)[C@H]2Cc1ccccc1)N1CCCNCC1 |
